The results in this text go back to ChEMBL document CHEMBL3286380, “Design and synthesis of lupeol analogues and their glucose uptake stimulatory effect in L6 skeletal muscle cells” (Bioorg Med Chem Lett, 2014).

Assay [1] deals with L6. The assay can be described thus: Increase in 2-[3H]-deoxyglucose uptake in rat L6 cells at 10 uM after 16 hrs by scintillation counting analysis (reference value: 0%). The assay is classed as functional.
Assay [2] relates to L6. The assay can be described thus: Increase in 2-[3H]-deoxyglucose uptake in rat L6 cells after 16 hrs by scintillation counting analysis. The assay is classed as functional, cell-based. In a few lines: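 Dose–response in L6 myotubes: vehicle (DMSO) or compound at 5, 10, 25 µM for 16 h before glucose uptake measurement; rosiglitazone 10 µM as positive control. Expressed as fold stimulation over control; mean ± SE of three independent experiments, each in triplicate.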

The test system of assay [3] is L6. In words: Potentiation of insulin-stimulated 2-[3H]-deoxyglucose uptake in rat L6 cells at 10 uM treated for 16 hrs followed by incubation for 3 hrs in serum free medium and insulin stimulation for 20 mins by scintillation counting analysis. It counts as functional, cell-based. In short, it runs like this: (§1)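 Cells (L6 myotubes, 3T3-L1 adipocytes or HepG2 hepatic cells) treated with compound (10 µM) for 16 h, last 3 h serum-free, with or without insulin (100 nM, 20 min) before glucose uptake. Reported as fold stimulation over basal control; mean ± SE of three independent experiments, each in triplicate.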

Assay [4] addresses T1, Solute carrier family 2, facilitated glucose transporter member 4 (Rattus norvegicus) (UniProt P19357).
T1 sequence (whole entry): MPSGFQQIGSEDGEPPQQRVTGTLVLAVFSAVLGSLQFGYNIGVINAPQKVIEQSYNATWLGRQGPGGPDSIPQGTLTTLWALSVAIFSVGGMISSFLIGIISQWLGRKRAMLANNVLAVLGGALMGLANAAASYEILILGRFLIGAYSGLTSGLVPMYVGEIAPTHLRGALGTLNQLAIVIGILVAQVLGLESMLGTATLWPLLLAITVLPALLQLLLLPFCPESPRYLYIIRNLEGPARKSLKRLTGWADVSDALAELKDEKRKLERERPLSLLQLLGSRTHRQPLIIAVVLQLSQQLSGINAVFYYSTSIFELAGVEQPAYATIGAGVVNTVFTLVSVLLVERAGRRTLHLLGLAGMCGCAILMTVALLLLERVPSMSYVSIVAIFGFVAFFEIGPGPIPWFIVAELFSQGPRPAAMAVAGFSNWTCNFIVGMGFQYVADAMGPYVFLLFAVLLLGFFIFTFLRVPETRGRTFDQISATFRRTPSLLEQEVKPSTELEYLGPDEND
The assay can be described thus: Induction of GLUT4 translocation to cell surface in rat L6-GLUT4myc cells at 10 uM treated for 16 hrs followed by incubation for 3 hrs in serum free medium and insulin stimulation for 20 mins. It counts as cell-based. In short, it runs like this:
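L6-GLUT4myc myotubes given compound (10 µM) for 16 h, the final 3 h in serum-free medium; a subset stimulated with insulin (100 nM) for 20 min before measuring surface GLUT4myc. Fold over basal control; mean ± SE, three independent experiments in triplicate.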

Assay [5] concerns the target 5'-AMP-activated protein kinase catalytic subunit alpha-1 (Rattus norvegicus) (UniProt P54645). In words: Effect on AMPK-alpha phosphorylation at Thr-172 residue in rat L6 cells at 10 uM after 16 hrs by immunoblot analysis. It counts as cell-based. In short, it runs like this:
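L6 myotubes exposed to compound (10 µM) for 16 h, then lysed; western blot for phospho-AMPK (Thr-172), quantified by densitometry relative to total AMPK. Mean ± SEM of three independent experiments.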
On the technique in general: Immunoblotting shows a protein as a band on a membrane.

In another assay the test system is 3T3-L1. In words: Potentiation of insulin-stimulated 2-[3H]-deoxyglucose uptake in mouse 3T3L1 cells at 10 uM treated for 16 hrs followed by incubation for 3 hrs in serum free medium and insulin stimulation for 20 mins by scintillation counting analysis. It counts as functional, cell-based. In a few lines: as §1
The test system of a further assay is HepG2. The assay can be described thus: Potentiation of insulin-stimulated 2-[3H]-deoxyglucose uptake in human HepG2 cells at 10 uM treated for 16 hrs followed by incubation for 3 hrs in serum free medium and insulin stimulation for 20 mins by scintillation counting analysis. It counts as functional, cell-based. In a few lines:
as §1

In assay [6] the target is T2, Insulin receptor substrate 1 (Rattus norvegicus) (UniProt P35570).
T2 sequence (whole entry): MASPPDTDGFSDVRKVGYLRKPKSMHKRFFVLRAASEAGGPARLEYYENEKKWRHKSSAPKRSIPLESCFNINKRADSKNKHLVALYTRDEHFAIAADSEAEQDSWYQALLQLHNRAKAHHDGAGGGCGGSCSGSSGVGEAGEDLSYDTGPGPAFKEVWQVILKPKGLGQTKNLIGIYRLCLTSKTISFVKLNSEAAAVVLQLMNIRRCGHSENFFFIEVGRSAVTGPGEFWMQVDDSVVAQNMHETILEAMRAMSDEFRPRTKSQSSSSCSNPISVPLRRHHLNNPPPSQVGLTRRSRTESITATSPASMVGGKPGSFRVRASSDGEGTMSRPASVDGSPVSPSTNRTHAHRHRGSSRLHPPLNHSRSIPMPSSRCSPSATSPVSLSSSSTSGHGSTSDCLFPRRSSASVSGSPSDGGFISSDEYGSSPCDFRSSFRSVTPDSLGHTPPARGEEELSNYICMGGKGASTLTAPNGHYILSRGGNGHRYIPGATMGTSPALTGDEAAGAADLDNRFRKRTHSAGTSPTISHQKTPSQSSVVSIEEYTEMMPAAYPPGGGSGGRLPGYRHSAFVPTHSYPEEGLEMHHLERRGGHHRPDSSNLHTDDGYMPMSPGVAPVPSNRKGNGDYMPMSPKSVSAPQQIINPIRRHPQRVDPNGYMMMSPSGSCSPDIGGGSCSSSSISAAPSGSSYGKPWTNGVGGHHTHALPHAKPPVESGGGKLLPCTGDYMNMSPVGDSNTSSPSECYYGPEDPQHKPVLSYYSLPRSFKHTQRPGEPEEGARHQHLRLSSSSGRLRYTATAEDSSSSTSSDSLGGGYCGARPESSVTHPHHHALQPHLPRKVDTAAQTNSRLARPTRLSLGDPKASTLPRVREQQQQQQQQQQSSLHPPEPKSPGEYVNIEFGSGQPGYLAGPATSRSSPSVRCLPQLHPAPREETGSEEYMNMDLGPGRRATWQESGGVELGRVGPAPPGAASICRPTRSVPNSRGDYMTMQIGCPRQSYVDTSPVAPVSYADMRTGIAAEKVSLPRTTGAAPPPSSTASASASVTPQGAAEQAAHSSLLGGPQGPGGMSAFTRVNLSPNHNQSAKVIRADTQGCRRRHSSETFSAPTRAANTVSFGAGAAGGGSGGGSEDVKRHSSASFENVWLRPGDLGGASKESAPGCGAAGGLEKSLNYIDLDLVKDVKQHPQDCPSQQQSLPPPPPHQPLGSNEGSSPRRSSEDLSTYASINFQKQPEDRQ
In words: Increase in IRS-1 phosphorylation in rat L6 cells at 10 uM treated for 16 hrs followed by incubation for 3 hrs in serum free medium and insulin stimulation for 20 mins by Western blot analysis. It counts as cell-based. In short, it runs like this:
(§2)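 L6 myotubes were exposed to compound (10 μM) for 16 h, serum-free for the last 3 h. One subset then received insulin (100 nM) for 20 min. Cells were lysed and equal protein amounts were western blotted. Densitometry gave pIRβ/IRβ, pIRS-1/IRS-1 and pAKT/AKT ratios. Three independent experiments, mean SEM.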

In assay [7] the target is T2, Insulin receptor substrate 1 (Rattus norvegicus). The assay can be described thus: Increase in IRS-1-mediated Akt phosphorylation in rat L6 cells at 10 uM treated for 16 hrs followed by incubation for 3 hrs in serum free medium and insulin stimulation for 20 mins by Western blot analysis. The assay is classed as cell-based. In short, it runs like this:
as §2

Assay [8] concerns the target Insulin receptor (Rattus norvegicus) (UniProt P15127). In words: Effect on IR-beta phosphorylation in rat L6 cells at 10 uM treated for 16 hrs followed by incubation for 3 hrs in serum free medium and insulin stimulation for 20 mins by Western blot analysis. It counts as cell-based. In short, it runs like this:
as §2

Assay [9] concerns L6. In words: Potentiation of insulin-stimulated 2-[3H]-deoxyglucose uptake in rat L6 cells at 10 uM treated for 16 hrs followed by incubation for 3 hrs in serum free medium and insulin stimulation for 20 mins by scintillation counting analysis in presence of PI3K inhibitor wortmannin. The assay is classed as functional, cell-based. In short, it runs like this:
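L6 myotubes were given compound (10 μM) for 16 h, with or without wortmannin (50 nM). Insulin treatment followed, then glucose uptake was measured. Values are expressed as fold stimulation over basal control.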

The source made the active and inactive calls. The calls are words filed in the database; no cut-off is given here.

Chain of 5'-AMP-activated protein kinase catalytic subunit alpha-1 (Rattus norvegicus) (P54645 whole entry): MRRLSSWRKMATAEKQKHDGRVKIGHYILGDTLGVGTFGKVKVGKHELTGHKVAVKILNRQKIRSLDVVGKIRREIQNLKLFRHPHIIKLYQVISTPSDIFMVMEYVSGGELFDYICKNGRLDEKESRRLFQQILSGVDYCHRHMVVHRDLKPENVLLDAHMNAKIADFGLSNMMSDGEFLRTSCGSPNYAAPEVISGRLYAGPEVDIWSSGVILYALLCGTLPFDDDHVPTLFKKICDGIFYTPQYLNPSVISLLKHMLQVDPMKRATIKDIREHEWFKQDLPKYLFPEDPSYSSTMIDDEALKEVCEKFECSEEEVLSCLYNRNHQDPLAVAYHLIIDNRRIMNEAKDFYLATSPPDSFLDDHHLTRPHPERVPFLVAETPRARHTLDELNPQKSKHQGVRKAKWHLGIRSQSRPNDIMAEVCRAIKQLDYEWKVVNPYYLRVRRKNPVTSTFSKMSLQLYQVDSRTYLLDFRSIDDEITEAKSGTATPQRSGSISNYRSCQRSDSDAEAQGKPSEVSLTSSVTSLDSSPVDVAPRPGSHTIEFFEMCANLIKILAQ
Chain of Insulin receptor (Rattus norvegicus) (P15127 27-759 limits assumed): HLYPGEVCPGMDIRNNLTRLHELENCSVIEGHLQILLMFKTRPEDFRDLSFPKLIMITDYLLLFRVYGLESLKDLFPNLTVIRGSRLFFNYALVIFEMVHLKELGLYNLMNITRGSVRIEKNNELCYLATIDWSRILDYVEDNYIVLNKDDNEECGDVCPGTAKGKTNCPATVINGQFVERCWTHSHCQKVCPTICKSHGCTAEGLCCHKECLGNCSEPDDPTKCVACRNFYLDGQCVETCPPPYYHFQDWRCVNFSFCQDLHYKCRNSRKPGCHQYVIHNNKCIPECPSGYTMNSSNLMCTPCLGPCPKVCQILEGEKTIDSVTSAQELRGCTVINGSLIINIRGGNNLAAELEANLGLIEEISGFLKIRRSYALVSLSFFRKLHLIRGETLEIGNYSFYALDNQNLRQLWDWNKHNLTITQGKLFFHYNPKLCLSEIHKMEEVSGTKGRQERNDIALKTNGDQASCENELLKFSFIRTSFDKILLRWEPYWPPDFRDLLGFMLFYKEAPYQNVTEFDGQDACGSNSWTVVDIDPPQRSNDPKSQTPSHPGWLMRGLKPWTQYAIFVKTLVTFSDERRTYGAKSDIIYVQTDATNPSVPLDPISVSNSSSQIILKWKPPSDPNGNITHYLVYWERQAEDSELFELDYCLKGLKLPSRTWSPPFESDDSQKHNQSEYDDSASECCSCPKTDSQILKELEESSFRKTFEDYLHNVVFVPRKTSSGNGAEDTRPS
Chain of Insulin receptor (Rattus norvegicus) (P15127 764-1383 limits assumed): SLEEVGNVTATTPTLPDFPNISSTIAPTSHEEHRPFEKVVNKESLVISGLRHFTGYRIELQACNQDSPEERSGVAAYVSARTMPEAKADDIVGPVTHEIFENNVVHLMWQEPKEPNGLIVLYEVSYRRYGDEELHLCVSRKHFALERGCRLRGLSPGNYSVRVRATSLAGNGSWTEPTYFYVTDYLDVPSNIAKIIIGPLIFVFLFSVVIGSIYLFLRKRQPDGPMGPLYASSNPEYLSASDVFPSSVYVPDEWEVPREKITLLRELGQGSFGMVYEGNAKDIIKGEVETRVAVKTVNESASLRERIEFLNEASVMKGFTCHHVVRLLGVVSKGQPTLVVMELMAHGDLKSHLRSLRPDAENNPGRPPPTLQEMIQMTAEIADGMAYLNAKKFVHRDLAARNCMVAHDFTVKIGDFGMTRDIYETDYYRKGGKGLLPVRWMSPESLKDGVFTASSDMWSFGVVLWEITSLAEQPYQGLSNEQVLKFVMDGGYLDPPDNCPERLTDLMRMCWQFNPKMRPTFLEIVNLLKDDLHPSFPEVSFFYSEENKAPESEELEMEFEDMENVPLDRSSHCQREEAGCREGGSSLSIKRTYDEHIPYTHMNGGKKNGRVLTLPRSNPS

`CC1(C)[C@@H](OC(=O)CCc2ccc(Cl)cc2)CC[C@]2(C)[C@H]3CC[C@@H]4[C@H]5[C@H]([C@H]6C=NN(C(=O)CCc7ccc(Cl)cc7)C6)CC[C@]5(C)CC[C@@]4(C)[C@]3(C)CC[C@@H]12` gave an Activity in the assay on L6 [1] of 2.8%.
On to `C=CCOCC(=C)[C@@H]1CC[C@]2(C)CC[C@]3(C)[C@H](CC[C@@H]4[C@@]5(C)CC[C@H](OC(C)=O)C(C)(C)[C@@H]5CC[C@]43C)[C@@H]12`, for which the Activity in the assay on L6 [1] was determined as 8.5%.
Consider `C=C(C=O)[C@@H]1CC[C@]2(C)CC[C@]3(C)[C@H](CC[C@@H]4[C@@]5(C)CC[C@H](OC(=O)/C=C/c6ccccc6)C(C)(C)[C@@H]5CC[C@]43C)[C@@H]12`, for which the Activity in the assay with L6 [1] is 98.3%; with L6 [2], “Dose-dependent effect”. The compound further registered an EC50 in the assay with L6 [2] of 6.2 µM. For the same compound, the outcome (with L6 [3]; in [4]; in the assay with 3T3-L1; in the assay with HepG2) was Active. Also, the result in assay [5] was inactive.
For the compound `CC(C)C(Br)C(=O)O[C@H]1CC[C@]2(C)[C@H]3CC[C@@H]4[C@H]5[C@H]([C@H]6C=NN(C(=O)C(Br)C(C)C)C6)CC[C@]5(C)CC[C@@]4(C)[C@]3(C)CC[C@H]2C1(C)C` (some centres not stated), the Activity in the assay with L6 [1] was determined as 8.4%.
Same read-out and setting: next, `C=C(C)[C@@H]1CC[C@]2(C)CC[C@]3(C)[C@H](CC[C@@H]4[C@@]5(C)CC[C@H](O)C(C)(C)[C@@H]5CC[C@]43C)[C@@H]12` [LUPEOL]: 26.8%.
For the compound `CC1(C)[C@@H](O)CC[C@]2(C)[C@H]3CC[C@@H]4[C@H]5[C@H]([C@H]6C=NOC6c6ccccc6)CC[C@]5(C)CC[C@@]4(C)[C@]3(C)CC[C@@H]12` (some centres not stated), in the assay with L6 [1], the Activity worked out at 13.2%.
In the assay with L6 [1], `CC(=O)O[C@H]1CC[C@]2(C)[C@H]3CC[C@@H]4[C@H]5[C@H]([C@@H]6C=COC6)CC[C@]5(C)CC[C@@]4(C)[C@]3(C)CC[C@H]2C1(C)C` returned an Activity of 3.6%.
For `CN(CCOc1ccc(CC2SC(=O)NC2=O)cc1)c1ccccn1` (configuration not stated) [ROSIGLITAZONE], the Activity in the assay with L6 [1] turned out to be 112.4%. In the assay on L6 [2], this compound registered an EC50 of 4.8 µM.
On to `C#CCOCC(=C)[C@@H]1CC[C@]2(C)CC[C@]3(C)[C@H](CC[C@@H]4[C@@]5(C)CC[C@H](OC(C)=O)C(C)(C)[C@@H]5CC[C@]43C)[C@@H]12`, for which the Activity with L6 [1] is on record as 19.2%.
Take `C=C(C=O)[C@@H]1CC[C@]2(C)CC[C@]3(C)[C@H](CC[C@@H]4[C@@]5(C)CC[C@H](O)C(C)(C)[C@@H]5CC[C@]43C)[C@@H]12`: the Activity in the assay with L6 [1] is 173.1%; in the assay on L6 [2], “Dose-dependent effect”. This compound gave an EC50 in the assay with L6 [2] of 4.2 µM. Moreover, the result (with L6 [3]; in assay [4]; in assay [6]; in [7]; in the assay on 3T3-L1; with HepG2) was Active. In addition, the outcome (in [8]; in [5]; in the assay with L6 [9]) was inactive.
In the assay with L6 [1], `C=CC1=COC[C@@H]1[C@@H]1CC[C@]2(C)CC[C@]3(C)[C@H](CC[C@@H]4[C@@]5(C)CC[C@H](OC(C)=O)C(C)(C)[C@@H]5CC[C@]43C)[C@@H]12` showed an Activity of 2.1%.
Take `CC1(C)[C@@H](O)CC[C@]2(C)[C@H]3CC[C@@H]4[C@H]5[C@H]([C@H]6C=NNC6)CC[C@]5(C)CC[C@@]4(C)[C@]3(C)CC[C@@H]12`: in the assay with L6 [1], the Activity stood at 16.1%.
`C=C(C=O)[C@@H]1CC[C@]2(C)CC[C@]3(C)[C@H](CC[C@@H]4[C@@]5(C)CC[C@H](OC(=O)C(Br)C(C)C)C(C)(C)[C@@H]5CC[C@]43C)[C@@H]12` (some centres not stated) showed an Activity with L6 [1] of 3.1%.
With `CC1(C)[C@@H](O)CC[C@]2(C)[C@H]3CC[C@@H]4[C@H]5[C@H]([C@@H](C=O)C(O)c6ccccc6)CC[C@]5(C)CC[C@@]4(C)[C@]3(C)CC[C@@H]12` (some centres not stated), the Activity in the assay with L6 [1] is listed as 6.4%.
The same measure, in the same setting: next, `C=C(C=O)[C@@H]1CC[C@]2(C)CC[C@]3(C)[C@H](CC[C@@H]4[C@@]5(C)CC[C@H](OC(=O)CCc6ccc(Cl)cc6)C(C)(C)[C@@H]5CC[C@]43C)[C@@H]12`: 0.5%.
In the case of `CC1(C)[C@@H](OC(=O)/C=C/c2ccccc2)CC[C@]2(C)[C@H]3CC[C@@H]4[C@H]5[C@H](C6C=NN(C(=O)/C=C/c7ccccc7)C6)CC[C@]5(C)CC[C@@]4(C)[C@]3(C)CC[C@@H]12` (some centres not stated), the Activity in the assay with L6 [1] was 107.3%; with L6 [2], “Dose-dependent effect”. In addition, a half-maximal effect with L6 [2] (EC50) was put at 4.9 µM. In addition, the result (in the assay with L6 [3]; in assay [4]; in [6]; in [7]; in the assay with 3T3-L1; in the assay on HepG2) was Active. In addition, the result (in [8]; in assay [5]; with L6 [9]) was inactive.
`C=C(CO)[C@@H]1CC[C@]2(C)CC[C@]3(C)[C@H](CC[C@@H]4[C@@]5(C)CC[C@H](OC(C)=O)C(C)(C)[C@@H]5CC[C@]43C)[C@@H]12`: the Activity in the assay with L6 [1] turned out to be 22.2%.

One may read the EC50 as the concentration needed to bring the measured effect to its halfway point.
